Reference: ChEMBL document CHEMBL4680077, “Differentiation of skeletal osteogenic progenitor cells to osteoblasts with 3,4-diarylbenzopyran based amide derivatives: Novel osteogenic agents” (Eur J Med Chem, 2016)
Calls of active or inactive are those of the source. No cut-off for these calls is given here.

How the values were obtained:
Calvarial osteoblast [1] = test: Induction of osteoblast differentiation in mouse calvarial osteoblast assessed as increase in ALP activity using PNPP as substrate at 0.000001 to 1 uM incubated activity for 48 hrs by spectrophotometric analysis relative to control; type: functional, cell-based; settings: dose lower 1e-06 µM, dose upper 1.0 µM
Mus musculus [2] = test: In vivo osteogenic activity in ovariectomized BALB/c mouse assessed as increase in femur bone volume density administered via oral gavage for 1 month by microCT imaging analysis; type: functional, organism-based; settings: time 1.0 months
In short: (§1)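 Ovariectomized female balb/c mice, 8 weeks old, 10 per group, received 1.0 or 10.0 mg kg-1 once daily by oral gavage (gum acacia vehicle) for 4 weeks, alongside sham and Ovx vehicle groups. Femurs were scanned by microCT. BV/TV, Tb.N and Tb.Sp were derived by the mean intercept length method. Mean ± SE.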

Mus musculus [3] = test: In vivo osteogenic activity in ovariectomized BALB/c mouse assessed as increase in trabecular number administered via oral gavage for 1 month by microCT imaging analysis; type: functional, organism-based; settings: time 1.0 months; in short: as §1
Mus musculus [4] = test: In vivo osteogenic activity in ovariectomized BALB/c mouse assessed as decrease in trabecular spacing administered via oral gavage for 1 month by microCT imaging analysis; type: functional, organism-based; settings: time 1.0 months; in short: as §1
Calvarial osteoblast [5] = test: Induction of osteoblast differentiation in mouse calvarial osteoblast assessed as increase in ERbeta expression at 10 nM incubated for 48 hrs by Western blot analysis; type: functional, cell-based
In short: (§2)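 Calvarial osteoblasts at 60–70% confluence were treated ± compound for 48 h, with 100 pM E2 as positive control. Lysates (30 µg protein) were resolved on 10% SDS-PAGE, transferred to PVDF and probed for ER-α and ER-β with HRP secondaries and ECL detection. Bands were quantified by densitometry normalized to β-actin.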

Calvarial osteoblast [6] = test: Induction of osteoblast differentiation in mouse calvarial osteoblast assessed as increase in ERalpha expression at 10 nM incubated for 48 hrs by Western blot analysis; type: functional, cell-based; in short: as §2

## CCCCN(C)C(=O)CCCOc1ccc(C2=C(c3ccccc3)C(C)(C)Oc3cc(OC)ccc32)cc1
Calvarial osteoblast [1]
  Activity: Active

## C[C@]12CC[C@@H]3c4ccc(O)cc4CC[C@H]3[C@@H]1CC[C@@H]2O
Mus musculus [2]
  Activity: Active
Mus musculus [3]
  Activity: Active
Mus musculus [4]
  Activity: Active
Calvarial osteoblast [5]
  Activity: Active
Calvarial osteoblast [6]
  Activity: inactive

## COc1ccc2c(c1)OC(C)(C)[C@H](c1ccccc1)[C@H]2c1ccc(OCCCCCC(=O)NCc2ccccn2)cc1
Calvarial osteoblast [1]
  Activity: Active

## COc1ccc2c(c1)OC(C)(C)[C@H](c1ccccc1)[C@H]2c1ccc(OCCCCC(=O)NCc2ccccn2)cc1
Calvarial osteoblast [1]
  Activity: Active

## CCCCN(C)C(=O)CCCOc1ccc([C@H]2c3ccc(OC)cc3OC(C)(C)[C@@H]2c2ccccc2)cc1
Calvarial osteoblast [1]
  Activity: Active
